We go through three compounds from ChEMBL document CHEMBL5653631, “A Potent and Selective ULK1 Inhibitor Suppresses Autophagy and Sensitizes Cancer Cells to Nutrient Stress” (iScience, 2018).

Assay [1] concerns the target Tyrosine-protein kinase Tec (Homo sapiens) (UniProt P42680). The experiment in a line: Inhibition of human recombinant TEC at 40 nM in presence of ATP by radiometric assay relative to control.
Assay [2] addresses Dual specificity protein kinase CLK3 (Homo sapiens) (UniProt P49761). Nature of the assay: Inhibition of human recombinant CLK3 at 40 nM related to control ULK1.
The target in assay [3] is Vascular endothelial growth factor receptor 1 (Homo sapiens) (UniProt P17948). Nature of the assay: Inhibition of human recombinant FLT1 at 500 nM in presence of ATP by radiometric assay relative to control.
The target of assay [4] is SRSF protein kinase 3 (Homo sapiens) (UniProt Q9UPE1). Nature of the assay: Inhibition of human recombinant MSSK1 at 500 nM related to control ULK1.
In assay [5] the target is Calcium/calmodulin-dependent protein kinase type 1D (Homo sapiens) (UniProt Q8IU85). The experiment in a line: Inhibition of human recombinant CaMK1d at 500 nM in presence of ATP by radiometric assay relative to control.
Assay [6] concerns the target Angiopoietin-1 receptor (Homo sapiens) (UniProt Q02763). The experiment in a line: Inhibition of human recombinant Tie2 at 500 nM in presence of ATP by radiometric assay relative to control.
Assay [7] addresses Mitogen-activated protein kinase 8 (Homo sapiens) (UniProt P45983). Nature of the assay: Inhibition of human recombinant JNK1 at 500 nM related to control ULK1.
Assay [8] concerns the target T1, Aurora kinase A (Homo sapiens) (UniProt O14965).
T1 sequence (whole entry): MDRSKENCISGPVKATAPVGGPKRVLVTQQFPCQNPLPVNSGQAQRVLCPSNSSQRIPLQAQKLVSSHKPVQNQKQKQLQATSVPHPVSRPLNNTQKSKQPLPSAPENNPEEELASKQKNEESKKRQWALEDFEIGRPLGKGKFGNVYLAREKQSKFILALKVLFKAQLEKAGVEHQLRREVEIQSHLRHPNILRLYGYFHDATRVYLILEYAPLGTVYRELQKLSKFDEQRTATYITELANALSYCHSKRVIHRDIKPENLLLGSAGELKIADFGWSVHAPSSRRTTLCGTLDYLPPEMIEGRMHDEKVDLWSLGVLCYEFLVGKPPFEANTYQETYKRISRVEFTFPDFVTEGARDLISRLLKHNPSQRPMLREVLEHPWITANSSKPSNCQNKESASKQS
The experiment in a line: Inhibition of human recombinant AurA at 500 nM related to control ULK1. The method, boiled down:
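Panel of 327 recombinant human kinases, each assayed in vitro by radiometric activity assay in duplicate at a single inhibitor concentration per compound, chosen with reference to its ULK1 inhibition. Activity remaining was expressed as percent of vehicle control, and percent inhibition was calculated as 100 minus percent activity remaining.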

In assay [9] the target is Cyclin-dependent kinase 5 (Homo sapiens) (UniProt Q00535). The experiment in a line: Inhibition of human recombinant CDK5 at 15 nM in presence of ATP by radiometric assay relative to control.
The target in assay [10] is T2, MAP/microtubule affinity-regulating kinase 4 (Homo sapiens) (UniProt Q96L34).
T2 sequence (whole entry): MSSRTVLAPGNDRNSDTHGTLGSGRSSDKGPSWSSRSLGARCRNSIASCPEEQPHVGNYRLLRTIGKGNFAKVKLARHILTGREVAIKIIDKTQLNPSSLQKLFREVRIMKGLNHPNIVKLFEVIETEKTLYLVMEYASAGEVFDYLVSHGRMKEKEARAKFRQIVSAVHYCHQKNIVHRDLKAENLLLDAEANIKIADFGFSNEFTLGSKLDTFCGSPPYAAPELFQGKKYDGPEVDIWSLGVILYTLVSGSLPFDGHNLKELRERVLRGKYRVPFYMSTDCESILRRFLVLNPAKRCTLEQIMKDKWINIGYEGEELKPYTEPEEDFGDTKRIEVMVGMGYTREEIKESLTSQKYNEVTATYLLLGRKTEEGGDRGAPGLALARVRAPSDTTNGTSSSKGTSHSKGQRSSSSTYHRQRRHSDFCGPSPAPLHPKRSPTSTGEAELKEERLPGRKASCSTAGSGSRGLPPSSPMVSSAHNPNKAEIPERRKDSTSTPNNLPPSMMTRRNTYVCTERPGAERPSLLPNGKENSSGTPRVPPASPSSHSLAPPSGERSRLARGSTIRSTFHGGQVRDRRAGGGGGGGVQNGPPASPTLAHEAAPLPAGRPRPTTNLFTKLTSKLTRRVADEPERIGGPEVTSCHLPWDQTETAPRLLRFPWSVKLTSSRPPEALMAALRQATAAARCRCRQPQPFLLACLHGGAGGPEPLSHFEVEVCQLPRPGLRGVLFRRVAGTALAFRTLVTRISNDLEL
Nature of the assay: Inhibition of human recombinant MARK4 at 15 nM in presence of ATP by radiometric assay relative to control.

In assay [11] the target is T3, Serine/threonine-protein kinase TAO1 (Homo sapiens) (UniProt Q7L7X3).
T3 sequence (whole entry): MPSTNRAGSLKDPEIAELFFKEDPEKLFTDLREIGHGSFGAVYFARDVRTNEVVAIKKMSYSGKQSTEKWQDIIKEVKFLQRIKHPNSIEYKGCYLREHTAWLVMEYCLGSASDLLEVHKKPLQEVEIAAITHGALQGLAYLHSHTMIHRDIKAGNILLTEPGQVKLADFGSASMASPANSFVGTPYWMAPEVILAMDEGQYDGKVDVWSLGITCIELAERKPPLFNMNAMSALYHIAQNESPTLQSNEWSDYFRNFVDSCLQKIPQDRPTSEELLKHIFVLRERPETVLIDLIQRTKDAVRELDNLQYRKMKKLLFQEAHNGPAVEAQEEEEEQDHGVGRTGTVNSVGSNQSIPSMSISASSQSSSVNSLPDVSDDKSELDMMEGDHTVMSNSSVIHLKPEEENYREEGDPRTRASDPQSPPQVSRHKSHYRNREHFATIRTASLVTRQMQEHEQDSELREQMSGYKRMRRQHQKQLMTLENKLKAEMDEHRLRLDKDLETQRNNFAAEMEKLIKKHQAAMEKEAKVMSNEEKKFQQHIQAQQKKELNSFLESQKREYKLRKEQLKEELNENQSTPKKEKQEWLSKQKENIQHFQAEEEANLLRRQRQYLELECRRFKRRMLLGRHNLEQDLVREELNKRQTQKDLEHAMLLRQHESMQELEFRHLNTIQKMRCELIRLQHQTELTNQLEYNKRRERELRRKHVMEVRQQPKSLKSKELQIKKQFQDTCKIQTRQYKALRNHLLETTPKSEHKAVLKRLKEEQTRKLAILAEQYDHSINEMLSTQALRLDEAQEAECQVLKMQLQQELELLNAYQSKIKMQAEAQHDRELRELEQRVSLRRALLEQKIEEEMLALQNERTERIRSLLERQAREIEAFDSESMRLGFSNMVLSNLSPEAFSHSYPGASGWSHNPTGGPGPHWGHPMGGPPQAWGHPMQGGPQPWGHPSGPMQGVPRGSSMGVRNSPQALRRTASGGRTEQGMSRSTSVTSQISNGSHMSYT
The experiment in a line: Inhibition of human recombinant TAO1 at 15 nM related to control ULK1.

Sequence of Dual specificity protein kinase CLK3 (Homo sapiens) (P49761 whole entry, looked up): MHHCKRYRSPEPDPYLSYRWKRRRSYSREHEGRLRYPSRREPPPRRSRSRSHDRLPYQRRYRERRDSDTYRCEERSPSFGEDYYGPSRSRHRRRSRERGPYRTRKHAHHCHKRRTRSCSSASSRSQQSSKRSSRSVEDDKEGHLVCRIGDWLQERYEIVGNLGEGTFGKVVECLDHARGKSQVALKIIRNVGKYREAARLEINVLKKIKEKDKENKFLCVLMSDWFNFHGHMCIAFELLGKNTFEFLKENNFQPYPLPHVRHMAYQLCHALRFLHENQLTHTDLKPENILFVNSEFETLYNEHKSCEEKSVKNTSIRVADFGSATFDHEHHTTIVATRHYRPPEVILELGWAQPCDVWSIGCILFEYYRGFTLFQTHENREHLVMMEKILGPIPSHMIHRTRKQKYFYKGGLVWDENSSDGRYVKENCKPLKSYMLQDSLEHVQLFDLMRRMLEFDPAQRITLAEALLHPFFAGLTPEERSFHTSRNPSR
Sequence of Angiopoietin-1 receptor (Homo sapiens) (Q02763 whole entry): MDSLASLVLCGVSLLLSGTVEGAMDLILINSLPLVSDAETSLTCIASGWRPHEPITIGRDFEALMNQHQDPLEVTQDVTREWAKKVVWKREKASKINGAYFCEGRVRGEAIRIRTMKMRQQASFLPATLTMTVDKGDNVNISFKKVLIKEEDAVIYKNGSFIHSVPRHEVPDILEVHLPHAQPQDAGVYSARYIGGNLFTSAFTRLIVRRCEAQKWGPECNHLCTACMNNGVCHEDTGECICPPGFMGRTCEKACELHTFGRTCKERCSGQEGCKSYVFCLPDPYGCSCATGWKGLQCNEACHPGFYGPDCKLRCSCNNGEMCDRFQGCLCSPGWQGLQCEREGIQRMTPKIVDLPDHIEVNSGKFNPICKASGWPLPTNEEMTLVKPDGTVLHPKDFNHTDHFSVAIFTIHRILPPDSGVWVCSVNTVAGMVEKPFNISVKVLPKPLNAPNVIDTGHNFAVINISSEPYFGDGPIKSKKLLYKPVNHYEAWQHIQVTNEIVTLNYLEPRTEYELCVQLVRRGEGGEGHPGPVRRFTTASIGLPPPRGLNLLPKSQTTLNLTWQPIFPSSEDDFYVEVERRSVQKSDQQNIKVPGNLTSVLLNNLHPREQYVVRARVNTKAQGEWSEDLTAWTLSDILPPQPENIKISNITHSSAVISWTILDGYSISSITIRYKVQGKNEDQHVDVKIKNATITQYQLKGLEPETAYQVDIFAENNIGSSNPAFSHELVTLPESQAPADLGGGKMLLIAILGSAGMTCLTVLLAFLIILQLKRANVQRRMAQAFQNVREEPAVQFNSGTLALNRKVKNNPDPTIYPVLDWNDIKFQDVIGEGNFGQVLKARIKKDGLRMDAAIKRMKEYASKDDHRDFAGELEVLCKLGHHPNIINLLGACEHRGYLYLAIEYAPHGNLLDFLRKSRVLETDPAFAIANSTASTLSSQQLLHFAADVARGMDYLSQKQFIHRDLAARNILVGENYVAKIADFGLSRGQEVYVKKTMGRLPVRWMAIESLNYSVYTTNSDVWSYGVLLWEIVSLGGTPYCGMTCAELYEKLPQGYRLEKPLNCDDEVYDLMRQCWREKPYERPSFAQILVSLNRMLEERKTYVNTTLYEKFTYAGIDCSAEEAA
Sequence of Vascular endothelial growth factor receptor 1 (Homo sapiens) (P17948 whole entry): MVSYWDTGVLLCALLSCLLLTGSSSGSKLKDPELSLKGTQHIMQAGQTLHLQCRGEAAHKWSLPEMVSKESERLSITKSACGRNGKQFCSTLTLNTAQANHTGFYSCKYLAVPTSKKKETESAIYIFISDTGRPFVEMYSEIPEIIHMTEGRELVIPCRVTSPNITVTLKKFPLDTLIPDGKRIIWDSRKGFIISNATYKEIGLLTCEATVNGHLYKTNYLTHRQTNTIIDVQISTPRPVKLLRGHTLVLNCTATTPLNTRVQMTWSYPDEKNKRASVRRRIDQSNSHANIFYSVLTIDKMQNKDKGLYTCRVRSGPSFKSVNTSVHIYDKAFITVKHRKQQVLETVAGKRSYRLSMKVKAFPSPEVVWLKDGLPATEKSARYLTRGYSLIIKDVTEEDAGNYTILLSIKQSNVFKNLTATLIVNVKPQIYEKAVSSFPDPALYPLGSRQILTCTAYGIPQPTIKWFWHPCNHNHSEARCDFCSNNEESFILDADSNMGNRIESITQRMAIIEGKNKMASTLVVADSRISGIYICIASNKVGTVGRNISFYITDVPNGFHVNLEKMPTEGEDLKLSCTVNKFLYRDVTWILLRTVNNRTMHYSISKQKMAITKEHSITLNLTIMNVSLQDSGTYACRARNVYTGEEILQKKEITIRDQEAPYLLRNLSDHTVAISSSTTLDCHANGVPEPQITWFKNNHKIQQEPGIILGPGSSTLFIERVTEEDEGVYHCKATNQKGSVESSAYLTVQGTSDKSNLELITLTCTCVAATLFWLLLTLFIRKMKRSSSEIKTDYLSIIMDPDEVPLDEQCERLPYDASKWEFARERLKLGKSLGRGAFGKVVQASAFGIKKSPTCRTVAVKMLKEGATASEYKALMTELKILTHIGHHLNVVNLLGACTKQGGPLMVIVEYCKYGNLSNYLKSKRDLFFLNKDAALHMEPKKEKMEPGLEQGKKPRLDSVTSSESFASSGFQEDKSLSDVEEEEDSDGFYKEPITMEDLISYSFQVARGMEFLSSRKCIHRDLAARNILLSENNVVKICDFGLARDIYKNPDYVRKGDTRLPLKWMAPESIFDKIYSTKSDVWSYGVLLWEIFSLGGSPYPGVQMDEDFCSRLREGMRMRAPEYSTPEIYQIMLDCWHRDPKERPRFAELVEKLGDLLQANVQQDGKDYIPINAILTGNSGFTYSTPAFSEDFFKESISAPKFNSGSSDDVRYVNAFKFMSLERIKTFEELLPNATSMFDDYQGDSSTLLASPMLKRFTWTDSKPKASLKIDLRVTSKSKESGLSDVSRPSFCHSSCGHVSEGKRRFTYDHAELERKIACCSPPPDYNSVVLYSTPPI
Sequence of Calcium/calmodulin-dependent protein kinase type 1D (Homo sapiens) (Q8IU85 whole entry, looked up): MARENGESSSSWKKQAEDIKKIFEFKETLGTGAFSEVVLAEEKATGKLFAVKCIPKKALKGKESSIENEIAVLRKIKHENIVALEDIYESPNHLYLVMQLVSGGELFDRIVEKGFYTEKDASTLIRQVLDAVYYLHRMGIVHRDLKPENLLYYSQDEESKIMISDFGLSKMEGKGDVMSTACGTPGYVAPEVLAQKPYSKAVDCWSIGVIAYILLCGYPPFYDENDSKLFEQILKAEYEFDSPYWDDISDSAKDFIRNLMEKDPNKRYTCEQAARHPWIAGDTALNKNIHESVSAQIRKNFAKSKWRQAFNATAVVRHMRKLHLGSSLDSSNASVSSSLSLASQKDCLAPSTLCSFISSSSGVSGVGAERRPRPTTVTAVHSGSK
Sequence of Cyclin-dependent kinase 5 (Homo sapiens) (Q00535 whole entry, looked up): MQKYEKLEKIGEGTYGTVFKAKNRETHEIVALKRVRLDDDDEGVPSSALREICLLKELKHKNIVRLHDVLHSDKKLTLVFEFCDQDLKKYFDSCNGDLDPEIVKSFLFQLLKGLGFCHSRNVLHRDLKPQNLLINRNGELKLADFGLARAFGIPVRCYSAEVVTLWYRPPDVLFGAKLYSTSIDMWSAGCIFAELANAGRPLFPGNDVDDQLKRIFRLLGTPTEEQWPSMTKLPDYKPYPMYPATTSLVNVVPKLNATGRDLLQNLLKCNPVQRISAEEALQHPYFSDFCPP
Sequence of Mitogen-activated protein kinase 8 (Homo sapiens) (P45983 whole entry): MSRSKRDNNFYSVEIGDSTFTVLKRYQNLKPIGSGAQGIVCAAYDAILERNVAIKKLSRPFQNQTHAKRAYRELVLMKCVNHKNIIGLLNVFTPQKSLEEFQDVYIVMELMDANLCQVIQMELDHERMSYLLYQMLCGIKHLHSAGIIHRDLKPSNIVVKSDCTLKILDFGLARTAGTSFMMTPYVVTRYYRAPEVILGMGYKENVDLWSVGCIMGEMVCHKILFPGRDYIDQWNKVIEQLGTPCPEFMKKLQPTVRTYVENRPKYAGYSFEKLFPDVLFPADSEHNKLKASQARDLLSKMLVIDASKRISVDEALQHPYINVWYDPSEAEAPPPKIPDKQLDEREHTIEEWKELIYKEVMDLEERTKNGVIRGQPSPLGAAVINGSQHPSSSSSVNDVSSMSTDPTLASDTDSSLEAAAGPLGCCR
Sequence of Tyrosine-protein kinase Tec (Homo sapiens) (P42680 whole entry, looked up): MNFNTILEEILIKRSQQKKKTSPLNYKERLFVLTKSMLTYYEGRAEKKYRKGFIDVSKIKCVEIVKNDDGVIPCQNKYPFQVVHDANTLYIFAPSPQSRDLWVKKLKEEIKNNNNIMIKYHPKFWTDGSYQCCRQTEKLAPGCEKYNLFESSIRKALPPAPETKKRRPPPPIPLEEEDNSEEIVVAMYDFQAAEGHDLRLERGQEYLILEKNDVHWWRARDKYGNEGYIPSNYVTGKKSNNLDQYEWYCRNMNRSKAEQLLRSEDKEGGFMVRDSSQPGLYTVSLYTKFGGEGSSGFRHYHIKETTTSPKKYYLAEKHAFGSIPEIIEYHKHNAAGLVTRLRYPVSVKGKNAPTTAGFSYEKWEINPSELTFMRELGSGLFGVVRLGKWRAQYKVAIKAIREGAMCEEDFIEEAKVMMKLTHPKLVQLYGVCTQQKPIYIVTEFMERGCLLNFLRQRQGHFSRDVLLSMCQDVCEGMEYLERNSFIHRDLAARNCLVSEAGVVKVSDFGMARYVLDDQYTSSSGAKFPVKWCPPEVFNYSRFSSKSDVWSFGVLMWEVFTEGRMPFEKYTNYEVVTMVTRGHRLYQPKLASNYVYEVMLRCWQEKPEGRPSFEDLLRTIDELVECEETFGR

In general, inhibition refers to the drop in the measured response relative to a control, in per cent. For `O=C(N[C@@H](C1CC1)C(F)(F)F)c1cc(-c2cnn3cc(-c4ccc(F)cc4)cnc23)cs1`, the inhibition in assay [1] was determined as 0%. For the same compound, the fold change (FC) in assay [2] is 0.
Regarding `CNC(=O)c1ccccc1Oc1nc(Nc2cc(OC)c(OC)c(OC)c2)ncc1Br`, the values for the inhibition in assay [3], in assay [5] and in [6] were 2%, 5% and 23%, respectively. The fold change (FC) in assay [4] was found to be 0.2; in assay [7], 0.01; in assay [8], 1.08.
For the compound `CC(C)[C@H](NC(=O)c1cc(-c2cnn3cc(-c4ccc(OCCN5CCCCC5)cc4)cnc23)cs1)C(F)(F)F`, the inhibition was found to be 23% in assay [9] and 42% in assay [10]. For the same compound, the fold change (FC) in [11] turned out to be 0.
